Test results published in ChEMBL document CHEMBL1124721, “Antioxidant-based inhibitors of leukotriene biosynthesis. The discovery of 6-[1-[2-(hydroxymethyl)phenyl]-1-propen-3-yl]-2,3-dihydro-5- benzofuranol, a potent topical antiinflammatory agent” (J Med Chem, 1990).

How the values were obtained:
Mus musculus [1] = assay: Tested for ability to inhibit the topical inflammatory response in the topical mouse ear(TME) model; format: functional
In short: (§1)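 Mice received 25 μL on the inner surface of one ear, with five mice per group. Compound was applied in acetone/pyridine/water 97:2:1 together with 200 μg/mL PMA as irritant. Controls received vehicle alone or vehicle with PMA. Solvent was evaporated at room temperature. After 4 h, 6-mm ear punches were weighed wet to measure edema. ED50 came from four-point titrations.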

Homo sapiens = organism: Homo sapiens; assay: Inhibitory activity against production of leukotriene B4 in isolated human polymorphonuclear leukocytes; format: functional
In short: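 Leukotriene biosynthesis in human polymorphonuclear leukocytes was started with calcium ionophore A23187, and LTB₄ was quantified by radioimmunoassay. Inhibition curves came from five-point titrations fitted with a four-parameter algorithm to give IC50. Compounds were generally tested at least in duplicate, with the IC50 reported as the mean of all determinations.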

[2] = Partition coefficient (logP); format: physicochemical; conditions: octanol/water
In short: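 Octanol/water log P was estimated by calculation with commercial software, not measured experimentally.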

Mus musculus [3] = assay: Tested for its ability to inhibit the topical inflammatory response in the topical mouse ear(TME) model; format: functional; in short: as §1

Compound	IC50 (Homo sapiens) [nM]	logP [2]	ED50 (Mus musculus [1]) [uM site-1]	ED50 (Mus musculus [3]) [uM site-1]
COc1ccc(O)c(CSc2ccccc2)c1	590	3.9		
CCOC(=O)c1ccc(NCc2cc3c(cc2O)CCCO3)cc1	600	4.6		
Oc1cc2c(cc1CNc1ccccc1)OCCC2	1700	3.5	0.67	
CC(=O)c1ccc(/C=C/Cc2cc3c(cc2O)CCO3)cc1	60	4	0.54	
OCc1ccccc1/C=C/Cc1cc2c(cc1O)CCO2	130	3.5	0.74	
Oc1ccc2c(c1CNc1ccc(F)cc1F)CCCO2	1400	4.2		
OCc1ccccc1NCc1c(O)ccc2c1CCCO2	17000	2.4	0.6	
COc1ccc(O)c(CSc2ccccc2CO)c1	8700	2.9	0.87	
COc1ccc2c(c1)c(CC(=O)O)c(C)n2C(=O)c1ccc(Cl)cc1 [INDOMETHACIN]			0.64	
O=Cc1ccccc1/C=C/Cc1cc2c(cc1O)CCO2	70	3.9		
N#Cc1cc(NCc2cc3c(cc2O)CCO3)cs1	440	2.8		
CC(=O)c1ccc(SCc2cc3c(cc2O)CCCO3)cc1	440	4.2		
COc1ccc(O)c(CCc2ccccc2)c1	120	4.3		
Oc1cc2c(cc1CNc1ccc(F)cc1F)OCCC2	1300	4.2		
Oc1cc2c(cc1CNc1ccccc1)OCC2	490	2.9		
CC(=O)c1ccc(NCc2cc3c(cc2O)CCCO3)cc1	4100	3.5	0.35	

More lines, in order of falling IC50 (Homo sapiens), values ahead:

IC50 (Homo sapiens) [nM]	logP [2]	Compound	ED50 (Mus musculus [1]) [uM site-1]	ED50 (Mus musculus [3]) [uM site-1]
42000	2.2	OCc1ccccc1NCc1cc2occc2cc1O	0.44	
21000	2.4	OCc1ccccc1NCc1cc2c(cc1O)CCCO2	0.49	
11000	3.3	Oc1cc2ccoc2cc1CNc1ccccc1	0.97	
11000	1.9	OCc1ccccc1NCc1cc2c(cc1O)CCO2		
11000	3.5	CC(=O)c1ccc(NCc2c(O)ccc3c2CCCO3)cc1		
4700	2.8	COc1ccc(O)c(CNc2ccccc2)c1		0.61
2600	2.7	COc1ccc(O)c(CNc2ccc(C#N)s2)c1		
1600	3.6	N#Cc1ccc(NCc2cc3c(cc2O)CCCO3)cc1	1.61	
1400	3.6	OCc1ccccc1SCc1cc2c(cc1O)CCCO2		
1400	3.3	COc1ccc(O)c(COc2ccccc2)c1		
1300	3.5	COc1ccc(O)c(CNc2ccc(F)cc2F)c1		
1200	2.9	CC(=O)c1ccc(NCc2cc3c(cc2O)CCO3)cc1	0.35	
990	2.8	N#Cc1ccc(NCc2cc3c(cc2O)CCO3)s1		
660	3.6	Oc1cc2c(cc1CNc1ccc(F)cc1F)OCC2		
250	4.4	COc1ccc(O)c(C/C=C/c2ccccc2)c1	1.08	
190	4	OCc1ccccc1CCCc1cc2c(cc1O)CCO2		
